From ChEMBL document CHEMBL3414463, “Discovery of potent and selective 8-fluorotriazolopyridine c-Met inhibitors” (J Med Chem, 2015) come the findings set out here.

Data set [1] concerns Liver microsome. Kind of data set: Drug metabolism in rat liver microsomes assessed as formation of (S)-2-(6-(1-(8-fluoro-6-(3-methylisoxazol-5-yl)-[1,2,4]triazolo[4,3-a]pyridin-3-yl)ethyl)quinolin-3-yloxy)ethanol in presence of NADPH by LC-MS/MS method. Type of data set: ADME. In short, it runs like this:
(§1)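 Compound incubated with NADPH in mouse, rat, dog, monkey or human liver microsomes. Metabolites were identified by accurate mass spectrometry and MS/MS, and selected ion chromatograms were used to build metabolite profiles.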

Data set [2] has as its system Mus musculus. Kind of data set: Inhibition of human recombinant HGF-stimulated c-Met autophosphorylation in Balb/c mouse assessed as relative phospho c-Met level at 10 mg/kg, po administered as single dose and measured 6 hrs before mouse sacrifice by electrochemiluminescence immunoassay. Set-up: scale not given: the % may be the effect or the level left. The format is functional. In short, it runs like this:
(§2)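 Mice received a single 10 mg/kg oral dose. Human recombinant HGF (12 μg) was given IV at 1, 3, 6, 9, 12 or 24 h postdose, and liver was harvested 5 min later. Liver phospho-c-Met was measured by electrochemiluminescent immunoassay. Mean ± SD, n = 3; ANOVA with Bonferroni/Dunn test versus HGF control.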

A short description of data set [3]: Drug metabolism in mouse liver microsomes assessed as formation of (S)-2-(6-(1-(8-fluoro-6-(3-methylisoxazol-5-yl)-[1,2,4]triazolo[4,3-a]pyridin-3-yl)ethyl)quinolin-3-yloxy)ethanol in presence of NADPH by LC-MS/MS method. Type of data set: ADME. The method in brief: as §1
Data set [4] is described as follows: Drug metabolism in monkey liver microsomes assessed as formation of (S)-2-(6-(1-(8-fluoro-6-(3-methylisoxazol-5-yl)-[1,2,4]triazolo[4,3-a]pyridin-3-yl)ethyl)quinolin-3-yloxy)ethanol in presence of NADPH by LC-MS/MS method. Type of data set: ADME, Macaca mulatta. The conditions noted are these: rhesus monkey. In short, it runs like this: as §1
The subject of data set [5] is Mus musculus. Kind of data set: Inhibition of human recombinant HGF-stimulated c-Met autophosphorylation in Balb/c mouse assessed as relative phospho c-Met level at 10 mg/kg, po administered as single dose and measured 1 hr before mouse sacrifice by electrochemiluminescence immunoassay. Type of data set: functional. The arrangement: scale not given: the % may be the effect or the level left. In short, it runs like this:
as §2

The test system of data set [6] is Mus musculus. Kind of data set: Inhibition of human recombinant HGF-stimulated c-Met autophosphorylation in Balb/c mouse assessed as relative phospho c-Met level at 10 mg/kg, po administered as single dose and measured 9 hrs before mouse sacrifice by electrochemiluminescence immunoassay. The format is functional. The arrangement: scale not given: the % may be the effect or the level left. In short, it runs like this: as §2

Data set [7] has as its system Liver microsome. The data set is described as follows: Drug metabolism in human liver microsomes assessed as formation of (S)-2-(6-(1-(8-fluoro-6-(3-methylisoxazol-5-yl)-[1,2,4]triazolo[4,3-a]pyridin-3-yl)ethyl)quinolin-3-yloxy)acetic acid in presence of NADPH by LC-MS/MS method. Type of data set: ADME. The method in brief:
as §1

For data set [8], the system named is Rattus norvegicus. The data set is described as follows: AUC (0 to infinity) in Sprague-Dawley rat at 0.25 mg/kg, iv. Type of data set: ADME, organism-based, Plasma. The arrangement: dose 0.25 mg/kg, route intravenous, time infinity. The note with it: in vivo.
Data set [9] in a line: Drug metabolism in monkey liver microsomes assessed as formation of (S)-2-(6-(1-(8-fluoro-6-(3-methylisoxazol-5-yl)-[1,2,4]triazolo[4,3-a]pyridin-3-yl)ethyl)quinolin-3-yloxy)acetic acid in presence of NADPH by LC-MS/MS method. Type of data set: ADME, Macaca mulatta. The note with it: rhesus monkey. The method in brief:
as §1

The nature of data set [10]: Half life in Sprague-Dawley rat at 0.25 mg/kg, iv. The format is ADME, organism-based. The arrangement: dose 0.25 mg/kg, route intravenous. The conditions noted are these: in vivo.
For data set [11], the system named is Rattus norvegicus. Kind of data set: Clearance in Sprague-Dawley rat at 0.25 mg/kg, iv. The format is ADME, organism-based. The arrangement: dose 0.25 mg/kg, route intravenous. The conditions noted are these: in vivo.
Data set [12] relates to Liver microsome. The data set is described as follows: Drug metabolism in rat liver microsomes assessed as formation of (S)-2-(6-(1-(8-fluoro-6-(3-methylisoxazol-5-yl)-[1,2,4]triazolo[4,3-a]pyridin-3-yl)ethyl)quinolin-3-yloxy)acetic acid in presence of NADPH by LC-MS/MS method. The format is ADME. In short, it runs like this: as §1
In data set [13] the test system is Liver microsome. The data set is described as follows: Unbound clearance rat liver microsomes at 1 uM in presence of NADPH by LC-MS/MS method. The format is ADME. In short, it runs like this:
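Aliquots were taken at 0, 10, 20, 30 and 40 min, quenched with an equal volume of acetonitrile, centrifuged and analysed by LC/MS/MS.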

The test system of data set [14] is Mus musculus. The data set is described as follows: Inhibition of human recombinant HGF-stimulated c-Met autophosphorylation in Balb/c mouse assessed as relative phospho c-Met level at 10 mg/kg, po administered as single dose and measured 12 hrs before mouse sacrifice by electrochemiluminescence immunoassay. Type of data set: functional. Set-up: scale not given: the % may be the effect or the level left. The method in brief: as §2

Data set [15] can be described thus: Volume of distribution at steady state in Sprague-Dawley rat at 0.25 mg/kg, iv. The format is ADME, organism-based. The arrangement: dose 0.25 mg/kg, route intravenous. The conditions noted are these: in vivo, read-out: Vdss. In short, it runs like this: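 Male Sprague-Dawley rats were given a single IV dose of 0.25 mg/kg. The vehicle was DMSO, or for some compounds 20% (w/v) hydroxypropyl β-cyclodextrin in water adjusted to pH 3.5 with MSA. NC marks cases where the terminal disposition rate constant could not be characterized for lack of slope.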

Data set [16] has as its system Liver microsome. Kind of data set: Drug metabolism in human liver microsomes assessed as formation of (S)-2-(6-(1-(8-fluoro-6-(3-methylisoxazol-5-yl)-[1,2,4]triazolo[4,3-a]pyridin-3-yl)ethyl)quinolin-3-yloxy)ethanol in presence of NADPH by LC-MS/MS method. The format is ADME. In short, it runs like this:
as §1

In data set [17] the test system is Liver microsome. The data set is described as follows: Drug metabolism in dog liver microsomes assessed as formation of (S)-2-(6-(1-(8-fluoro-6-(3-methylisoxazol-5-yl)-[1,2,4]triazolo[4,3-a]pyridin-3-yl)ethyl)quinolin-3-yloxy)acetic acid in presence of NADPH by LC-MS/MS method. Type of data set: ADME, Canis lupus familiaris. The method in brief:
as §1

In data set [18] the test system is Mus musculus. The data set is described as follows: Inhibition of human recombinant HGF-stimulated c-Met autophosphorylation in Balb/c mouse assessed as relative phospho c-Met level at 10 mg/kg, po administered as single dose and measured 24 hrs before mouse sacrifice by electrochemiluminescence immunoassay. Type of data set: functional. Set-up: scale not given: the % may be the effect or the level left. The method in brief:
as §2

The target of data set [19] is T1, Hepatocyte growth factor receptor (Homo sapiens, UniProt P08581). The data set is described as follows: Inhibition of recombinant c-Met kinase domain (unknown origin) incubated for 30 mins using gastrin peptide substrate by HTRF assay.
T1 sequence (P08581 whole entry, the tested form may be a part): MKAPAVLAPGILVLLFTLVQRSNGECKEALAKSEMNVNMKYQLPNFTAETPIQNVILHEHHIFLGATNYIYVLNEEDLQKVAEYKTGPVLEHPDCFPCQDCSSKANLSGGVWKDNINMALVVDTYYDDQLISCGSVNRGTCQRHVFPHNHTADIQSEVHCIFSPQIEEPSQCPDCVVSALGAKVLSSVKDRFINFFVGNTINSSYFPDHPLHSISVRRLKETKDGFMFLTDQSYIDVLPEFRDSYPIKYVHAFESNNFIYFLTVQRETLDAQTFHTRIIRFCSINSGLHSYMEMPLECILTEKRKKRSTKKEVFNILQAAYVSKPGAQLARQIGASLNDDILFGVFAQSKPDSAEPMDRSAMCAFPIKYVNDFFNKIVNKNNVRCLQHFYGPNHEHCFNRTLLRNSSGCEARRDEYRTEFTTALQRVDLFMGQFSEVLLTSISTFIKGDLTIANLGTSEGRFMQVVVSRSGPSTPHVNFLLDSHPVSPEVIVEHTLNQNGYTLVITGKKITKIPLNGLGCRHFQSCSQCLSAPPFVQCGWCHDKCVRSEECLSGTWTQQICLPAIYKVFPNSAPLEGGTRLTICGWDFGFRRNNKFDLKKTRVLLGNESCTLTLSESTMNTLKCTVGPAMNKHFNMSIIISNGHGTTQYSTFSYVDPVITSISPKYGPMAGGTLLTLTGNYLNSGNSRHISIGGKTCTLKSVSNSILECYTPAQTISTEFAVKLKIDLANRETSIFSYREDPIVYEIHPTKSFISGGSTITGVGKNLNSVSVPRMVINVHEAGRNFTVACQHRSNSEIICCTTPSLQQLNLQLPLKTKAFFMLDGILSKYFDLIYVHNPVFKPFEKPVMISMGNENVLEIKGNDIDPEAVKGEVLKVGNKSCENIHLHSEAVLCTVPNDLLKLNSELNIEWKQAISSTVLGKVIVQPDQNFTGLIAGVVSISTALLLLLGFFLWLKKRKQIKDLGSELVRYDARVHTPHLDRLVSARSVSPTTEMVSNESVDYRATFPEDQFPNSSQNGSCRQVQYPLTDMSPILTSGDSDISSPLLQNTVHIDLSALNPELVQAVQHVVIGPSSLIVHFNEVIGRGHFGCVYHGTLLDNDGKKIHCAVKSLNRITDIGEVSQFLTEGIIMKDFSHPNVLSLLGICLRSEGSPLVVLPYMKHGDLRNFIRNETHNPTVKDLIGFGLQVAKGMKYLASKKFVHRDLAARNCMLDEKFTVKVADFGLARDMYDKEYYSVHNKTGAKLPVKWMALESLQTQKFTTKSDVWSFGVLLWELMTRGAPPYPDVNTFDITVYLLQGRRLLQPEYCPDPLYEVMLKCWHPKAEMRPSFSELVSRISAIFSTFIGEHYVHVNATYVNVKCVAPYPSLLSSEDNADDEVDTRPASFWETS
The test system of data set [20] is Liver microsome. The data set is described as follows: Drug metabolism in dog liver microsomes assessed as formation of (S)-2-(6-(1-(8-fluoro-6-(3-methylisoxazol-5-yl)-[1,2,4]triazolo[4,3-a]pyridin-3-yl)ethyl)quinolin-3-yloxy)ethanol in presence of NADPH by LC-MS/MS method. The format is ADME, Canis lupus familiaris. In short, it runs like this:
as §1

In data set [21] the target is T1, Hepatocyte growth factor receptor. The data set is described as follows: Inhibition of HGF-stimulated c-Met autophosphorylation in serum starved human PC3 cells pre-incubated for 1 hr followed by human recombinant HGF stimulation for 10 mins by quantitative electrochemiluminescence immunoassay. The format is cell-based, PC-3. The method in brief: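 Serum-starved PC-3 cells (plated in high-glucose DMEM/10% FBS, then 16 h in low-glucose DMEM with 0.1% BSA) were treated with a 10-point inhibitor dilution for 1 h at 37 °C. Cells were then stimulated with 200 ng/mL recombinant human HGF for 10 min and lysed. Phospho-c-Met was captured with biotinylated anti-c-Met and 4G10 by electrochemiluminescence. IC50, n ≥ 2.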

A short description of data set [22]: Oral bioavailability in Sprague-Dawley rat at 2 mg/kg. The format is ADME, organism-based. The conditions noted are these: in vivo. In short, it runs like this:
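Male Sprague-Dawley rats given 2.0 mg/kg orally in 2% (w/v) hydroxypropylmethylcellulose, 1% (w/v) Tween 80 in water, pH 2.2 (adjusted with HCl or MSA). Some inhibitors instead used 10% (v/v) dimethylacetamide in the same vehicle.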

Data set [23] in a line: Drug metabolism in mouse liver microsomes assessed as formation of (S)-2-(6-(1-(8-fluoro-6-(3-methylisoxazol-5-yl)-[1,2,4]triazolo[4,3-a]pyridin-3-yl)ethyl)quinolin-3-yloxy)acetic acid in presence of NADPH by LC-MS/MS method. The format is ADME. In short, it runs like this:
as §1

Data set [24] has as its system Mus musculus. Kind of data set: Inhibition of human recombinant HGF-stimulated c-Met autophosphorylation in Balb/c mouse assessed as relative phospho c-Met level at 10 mg/kg, po administered as single dose and measured 3 hrs before mouse sacrifice by electrochemiluminescence immunoassay. The format is functional. The arrangement: scale not given: the % may be the effect or the level left. The method in brief:
as §2

Take `COCCOc1cnc2ccc([C@H](C)c3nnc4c(F)cc(-c5cc(C)no5)cn34)cc2c1`: the Drug metabolism result in [1], in data set [3], in data set [4], in [7], in [9] and in data set [12] was “metabolite_detected” each time. Moreover, the Drug metabolism result in data set [16], in data set [17], in [20] and in data set [23] was “metabolite_detected” each time. Also, the Activity amounted to 94% in data set [2]; 96% in data set [5]; 64% in data set [6]; 47% in [14]; 27% in data set [18]; 99% in data set [24]. The molecule further came in with an AUC in [8] of 3.1 µM·h. In addition, the half-life in data set [10] was 4.2 h. The same molecule registered a CL in [11] of 9.5 mL/min/kg. For the same molecule, the CL free in [13] was 417 mL/min/kg. Besides, the Vd in data set [15] worked out at 4.9 L/kg. Besides, the IC50 in data set [19] was 1 nM; in data set [21] it was 5 nM. In addition, the bioavailability in data set [22] worked out at 46%.
